In brackets after ≈: the same amount, converted by molar mass.
How the values were obtained:
D(2) dopamine receptor = D(2) dopamine receptor (Homo sapiens, UniProt P14416); experiment: Displacement of [3H]NMSP from human dopamine D2S receptor expressed in CHO cell membrane incubated for 1 hr by scintillation counting method; type: cell membranes
Method in brief: (§1)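 Competition binding: [3H]-LSD displacement for 5-HT6 and [3H]-NMSP displacement for D2. Eight compound concentrations, 5 × 10^-6 to 5 × 10^-13 M, each tested in triplicate. Affinity is reported as Ki.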

[1] = Passive permeability of compound after 4 hrs by sink-PAMPA assay; type: ADME; conditions: read-out: permeability
Cytochrome P450 3A4 = Cytochrome P450 3A4 (Homo sapiens, UniProt P08684); experiment: Inhibition of human recombinant CYP3A4 using 7-benzyloxy-trifluoromethylcoumarin as substrate incubated for 30 mins by fluorescence analysis in presence of NADPH; type: ADME
Cytochrome P450 2D6 = Cytochrome P450 2D6 (Homo sapiens, UniProt P10635); experiment: Inhibition of human recombinant CYP2D6 using AMMC as substrate incubated for 45 mins by fluorescence analysis in presence of NADPH; type: ADME
[2] = Intrinsic clearance in human liver microsomes at 1 uM by UPLC-MS analysis in presence of NADPH and UDPGA; type: ADME; conditions: read-out: CLH
[3] = Intrinsic clearance in mouse liver microsomes at 1 uM by UPLC-MS analysis in presence of NADPH and UDPGA; type: ADME; conditions: read-out: CLH
[4] = Intrinsic clearance in rat liver microsomes at 1 uM by UPLC-MS analysis in presence of NADPH and UDPGA; type: ADME; conditions: read-out: CLH
[5] = molecular target: Voltage-gated inwardly rectifying potassium channel KCNH2 (Homo sapiens, UniProt Q12809); experiment: Inhibition of human ERG1 expressed in CHO cells by whole cell patch clamp electrophysiology method
[6] = Kinetic solubility in sorensen buffer at pH 7.4 incubated for 1 hr by UV-Visible spectrophotometry; type: physicochemical; conditions: read-out: Kinetic_solubility
[7] = Cmax in CD1 mouse plasma at 3 mg/kg, po as single dose after 0.083 to 6 hrs by LC-MS/MS analysis; type: ADME, organism-based; set-up: dose 3 mg/kg, route oral
[8] = Tmax in CD1 mouse plasma at 3 mg/kg, po as single dose by LC-MS/MS analysis; type: ADME, organism-based
[9] = AUClast in CD1 mouse plasma at 3 mg/kg, po as single dose after 0.083 to 6 hrs by LC-MS/MS analysis; type: ADME, organism-based; set-up: dose 3 mg/kg, time upper 6 hr, time lower 0.083 hr, route oral
[10] = Cmax in CD1 mouse plasma at 10 mg/kg, po as single dose after 0.083 to 6 hrs by LC-MS/MS analysis; type: ADME, organism-based; set-up: dose 10 mg/kg, route oral
[11] = Tmax in CD1 mouse plasma at 10 mg/kg, po as single dose by LC-MS/MS analysis; type: ADME, organism-based
[12] = AUClast in CD1 mouse plasma at 10 mg/kg, po as single dose after 0.083 to 6 hrs by LC-MS/MS analysis; type: ADME, organism-based; set-up: time upper 6 hr, time lower 0.083 hr, dose 10 mg/kg, route oral
[13] = Cmax in CD1 mouse plasma at 3 mg/kg, sc after 0.083 to 6 hrs by LC-MS/MS analysis; type: ADME, organism-based; set-up: dose 3 mg/kg, route subcutaneous
[14] = Tmax in CD1 mouse plasma at 3 mg/kg, sc by LC-MS/MS analysis; type: ADME, organism-based
[15] = AUClast in CD1 mouse plasma at 3 mg/kg, sc after 0.083 to 6 hrs by LC-MS/MS analysis; type: ADME, organism-based; set-up: time lower 0.083 hr, dose 3 mg/kg, time upper 6 hr, route subcutaneous
[16] = Cmax in CD1 mouse plasma at 10 mg/kg, sc after 0.083 to 6 hrs by LC-MS/MS analysis; type: ADME, organism-based; set-up: dose 10 mg/kg, route subcutaneous
[17] = Tmax in CD1 mouse plasma at 10 mg/kg, sc by LC-MS/MS analysis; type: ADME, organism-based
[18] = AUClast in CD1 mouse plasma at 10 mg/kg, sc after 0.083 to 6 hrs by LC-MS/MS analysis; type: ADME, organism-based; set-up: time 0.083-6 hr, dose 10 mg/kg, route subcutaneous
Brain [19] = experiment: Cmax in CD1 mouse brain at 3 mg/kg, po as single dose after 6 hrs by LC-MS/MS analysis; type: ADME, organism-based; set-up: dose 3 mg/kg, route oral; conditions: in vivo, BLD = below limit of detection
Brain [20] = experiment: Tmax in CD1 mouse brain at 3 mg/kg, po as single dose by LC-MS/MS analysis; type: ADME, organism-based; conditions: in vivo, BLD = below limit of detection
[21] = Cmax in CD1 mouse brain at 10 mg/kg, po as single dose after 6 hrs by LC-MS/MS analysis; type: ADME, organism-based; set-up: dose 10 mg/kg, route oral
[22] = Tmax in CD1 mouse brain at 10 mg/kg, po as single dose by LC-MS/MS analysis; type: ADME, organism-based
[23] = AUClast in CD1 mouse brain at 10 mg/kg, po as single dose after 6 hrs by LC-MS/MS analysis; type: ADME, organism-based; set-up: time < 6 hr, dose 10 mg/kg, route oral
[24] = Cmax in CD1 mouse brain at 3 mg/kg, sc after 6 hrs by LC-MS/MS analysis; type: ADME, organism-based; set-up: dose 3 mg/kg, route subcutaneous
[25] = Tmax in CD1 mouse brain at 3 mg/kg, sc by LC-MS/MS analysis; type: ADME, organism-based
[26] = AUClast in CD1 mouse brain at 3 mg/kg, sc after 6 hrs by LC-MS/MS analysis; type: ADME, organism-based; set-up: time < 6 hr, dose 3 mg/kg, route subcutaneous
[27] = Cmax in CD1 mouse brain at 10 mg/kg, sc after 6 hrs by LC-MS/MS analysis; type: ADME, organism-based; set-up: dose 10 mg/kg, route subcutaneous
[28] = Tmax in CD1 mouse brain at 10 mg/kg, sc by LC-MS/MS analysis; type: ADME, organism-based
[29] = AUClast in CD1 mouse brain at 10 mg/kg, sc after 6 hrs by LC-MS/MS analysis; type: ADME, organism-based; set-up: dose 10 mg/kg, time < 6 hr, route subcutaneous
[30] = Cmax in CD1 mouse liver at 3 mg/kg, po as single dose after 6 hrs by LC-MS/MS analysis; type: ADME, organism-based; set-up: dose 3 mg/kg, route oral
[31] = Tmax in CD1 mouse liver at 3 mg/kg, po as single dose by LC-MS/MS analysis; type: ADME, organism-based
[32] = AUClast in CD1 mouse liver at 3 mg/kg, po as single dose after 6 hrs by LC-MS/MS analysis; type: ADME, organism-based; set-up: dose 3 mg/kg, time < 6 hr, route oral
[33] = Cmax in CD1 mouse liver at 10 mg/kg, po as single dose after 6 hrs by LC-MS/MS analysis; type: ADME, organism-based; set-up: dose 10 mg/kg, route oral
[34] = Tmax in CD1 mouse liver at 10 mg/kg, po as single dose by LC-MS/MS analysis; type: ADME, organism-based
[35] = AUClast in CD1 mouse liver at 10 mg/kg, po as single dose after 6 hrs by LC-MS/MS analysis; type: ADME, organism-based; set-up: dose 10 mg/kg, time < 6 hr, route oral
[36] = Cmax in CD1 mouse liver at 3 mg/kg, sc after 6 hrs by LC-MS/MS analysis; type: ADME, organism-based; set-up: dose 3 mg/kg, route subcutaneous
[37] = Tmax in CD1 mouse liver at 3 mg/kg, sc by LC-MS/MS analysis; type: ADME, organism-based
[38] = AUClast in CD1 mouse liver at 3 mg/kg, sc after 6 hrs by LC-MS/MS analysis; type: ADME, organism-based; set-up: time < 6 hr, dose 3 mg/kg, route subcutaneous
[39] = Cmax in CD1 mouse liver at 10 mg/kg, sc after 6 hrs by LC-MS/MS analysis; type: ADME, organism-based; set-up: dose 10 mg/kg, route subcutaneous
[40] = Tmax in CD1 mouse liver at 10 mg/kg, sc by LC-MS/MS analysis; type: ADME, organism-based
[41] = AUClast in CD1 mouse liver at 10 mg/kg, sc after 6 hrs by LC-MS/MS analysis; type: ADME, organism-based; set-up: dose 10 mg/kg, time < 6 hr, route subcutaneous
[42] = Ratio of drug level in brain to plasma in CD1 mouse at 3 mg/kg, po as single dose by LC-MS/MS analysis; type: ADME, organism-based; conditions: BLD = below limit of detection
[43] = Ratio of drug level in brain to plasma in CD1 mouse at 10 mg/kg, po as single dose by LC-MS/MS analysis; type: ADME, organism-based; conditions: read-out: BPR
[44] = Ratio of drug level in brain to plasma in CD1 mouse at 3 mg/kg, sc by LC-MS/MS analysis; type: ADME, organism-based; conditions: read-out: BPR
[45] = Ratio of drug level in brain to plasma in CD1 mouse at 10 mg/kg, sc by LC-MS/MS analysis; type: ADME, organism-based; conditions: read-out: BPR
[46] = Ratio of drug level in liver to plasma in CD1 mouse at 3 mg/kg, po as single dose by LC-MS/MS analysis; type: ADME, organism-based
[47] = Ratio of drug level in liver to plasma in CD1 mouse at 10 mg/kg, po as single dose by LC-MS/MS analysis; type: ADME, organism-based
[48] = Ratio of drug level in liver to plasma in CD1 mouse at 3 mg/kg, sc by LC-MS/MS analysis; type: ADME, organism-based
[49] = Ratio of drug level in liver to plasma in CD1 mouse at 10 mg/kg, sc by LC-MS/MS analysis; type: ADME, organism-based
[50] = molecular target: 5-hydroxytryptamine receptor 6 (Homo sapiens, UniProt P50406); experiment: Displacement of [3H]LSD from human 5HT6 receptor in HEK293 cell membrane incubated for 1 hr by scintillation counting method; type: cell membranes; method in brief: as §1
Sequence of 5-hydroxytryptamine receptor 6 (P50406 whole entry): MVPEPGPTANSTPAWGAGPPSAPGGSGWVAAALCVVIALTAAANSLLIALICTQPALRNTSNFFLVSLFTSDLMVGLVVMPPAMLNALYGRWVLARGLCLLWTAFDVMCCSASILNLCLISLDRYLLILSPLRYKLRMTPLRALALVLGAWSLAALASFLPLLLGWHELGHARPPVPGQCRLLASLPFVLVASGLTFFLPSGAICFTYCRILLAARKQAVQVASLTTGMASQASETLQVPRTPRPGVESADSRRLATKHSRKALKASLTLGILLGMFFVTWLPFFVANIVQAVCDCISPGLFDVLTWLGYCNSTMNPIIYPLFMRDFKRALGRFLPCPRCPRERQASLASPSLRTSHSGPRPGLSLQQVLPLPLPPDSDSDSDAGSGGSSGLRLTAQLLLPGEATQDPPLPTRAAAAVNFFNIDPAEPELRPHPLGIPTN

Sequence of Cytochrome P450 2D6 (P10635 whole entry): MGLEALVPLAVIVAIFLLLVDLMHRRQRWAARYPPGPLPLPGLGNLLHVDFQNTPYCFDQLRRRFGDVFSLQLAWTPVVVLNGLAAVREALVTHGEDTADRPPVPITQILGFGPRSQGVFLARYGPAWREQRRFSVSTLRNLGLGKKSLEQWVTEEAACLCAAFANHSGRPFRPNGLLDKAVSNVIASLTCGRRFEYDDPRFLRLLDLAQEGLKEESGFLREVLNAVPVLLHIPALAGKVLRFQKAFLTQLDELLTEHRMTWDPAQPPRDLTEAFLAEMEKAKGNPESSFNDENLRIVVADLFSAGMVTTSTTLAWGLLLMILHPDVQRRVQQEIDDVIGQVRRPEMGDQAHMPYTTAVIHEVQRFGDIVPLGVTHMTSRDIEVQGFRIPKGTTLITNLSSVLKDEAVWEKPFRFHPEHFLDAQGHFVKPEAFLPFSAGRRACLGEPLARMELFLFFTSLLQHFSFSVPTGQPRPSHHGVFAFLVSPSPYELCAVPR
Sequence of D(2) dopamine receptor (P14416 whole entry): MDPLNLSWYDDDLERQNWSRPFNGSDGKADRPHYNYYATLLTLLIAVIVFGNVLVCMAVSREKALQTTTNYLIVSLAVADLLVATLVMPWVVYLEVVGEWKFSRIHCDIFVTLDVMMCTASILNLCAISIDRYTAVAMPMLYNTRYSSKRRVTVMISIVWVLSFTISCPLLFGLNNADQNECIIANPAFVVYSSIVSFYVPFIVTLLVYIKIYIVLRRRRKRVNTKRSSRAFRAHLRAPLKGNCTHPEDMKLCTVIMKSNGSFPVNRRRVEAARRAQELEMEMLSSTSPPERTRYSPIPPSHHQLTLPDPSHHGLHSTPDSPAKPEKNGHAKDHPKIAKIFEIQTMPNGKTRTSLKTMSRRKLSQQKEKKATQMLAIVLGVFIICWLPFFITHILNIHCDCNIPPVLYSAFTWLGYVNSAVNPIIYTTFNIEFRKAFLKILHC
Sequence of Cytochrome P450 3A4 (P08684 whole entry): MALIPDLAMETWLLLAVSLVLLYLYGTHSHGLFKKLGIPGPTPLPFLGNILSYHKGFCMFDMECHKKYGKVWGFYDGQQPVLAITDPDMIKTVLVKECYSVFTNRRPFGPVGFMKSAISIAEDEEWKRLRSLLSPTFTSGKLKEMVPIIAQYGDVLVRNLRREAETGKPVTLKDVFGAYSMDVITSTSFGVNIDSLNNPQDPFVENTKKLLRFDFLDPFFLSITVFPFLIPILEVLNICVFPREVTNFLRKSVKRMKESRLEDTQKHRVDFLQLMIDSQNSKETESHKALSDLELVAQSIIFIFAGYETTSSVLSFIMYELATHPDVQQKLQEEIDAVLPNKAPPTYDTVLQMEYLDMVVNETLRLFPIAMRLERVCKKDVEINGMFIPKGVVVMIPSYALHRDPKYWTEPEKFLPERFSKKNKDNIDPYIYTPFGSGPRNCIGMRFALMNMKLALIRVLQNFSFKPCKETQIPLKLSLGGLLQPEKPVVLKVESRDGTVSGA
Sequence of Voltage-gated inwardly rectifying potassium channel KCNH2 (Q12809 whole entry): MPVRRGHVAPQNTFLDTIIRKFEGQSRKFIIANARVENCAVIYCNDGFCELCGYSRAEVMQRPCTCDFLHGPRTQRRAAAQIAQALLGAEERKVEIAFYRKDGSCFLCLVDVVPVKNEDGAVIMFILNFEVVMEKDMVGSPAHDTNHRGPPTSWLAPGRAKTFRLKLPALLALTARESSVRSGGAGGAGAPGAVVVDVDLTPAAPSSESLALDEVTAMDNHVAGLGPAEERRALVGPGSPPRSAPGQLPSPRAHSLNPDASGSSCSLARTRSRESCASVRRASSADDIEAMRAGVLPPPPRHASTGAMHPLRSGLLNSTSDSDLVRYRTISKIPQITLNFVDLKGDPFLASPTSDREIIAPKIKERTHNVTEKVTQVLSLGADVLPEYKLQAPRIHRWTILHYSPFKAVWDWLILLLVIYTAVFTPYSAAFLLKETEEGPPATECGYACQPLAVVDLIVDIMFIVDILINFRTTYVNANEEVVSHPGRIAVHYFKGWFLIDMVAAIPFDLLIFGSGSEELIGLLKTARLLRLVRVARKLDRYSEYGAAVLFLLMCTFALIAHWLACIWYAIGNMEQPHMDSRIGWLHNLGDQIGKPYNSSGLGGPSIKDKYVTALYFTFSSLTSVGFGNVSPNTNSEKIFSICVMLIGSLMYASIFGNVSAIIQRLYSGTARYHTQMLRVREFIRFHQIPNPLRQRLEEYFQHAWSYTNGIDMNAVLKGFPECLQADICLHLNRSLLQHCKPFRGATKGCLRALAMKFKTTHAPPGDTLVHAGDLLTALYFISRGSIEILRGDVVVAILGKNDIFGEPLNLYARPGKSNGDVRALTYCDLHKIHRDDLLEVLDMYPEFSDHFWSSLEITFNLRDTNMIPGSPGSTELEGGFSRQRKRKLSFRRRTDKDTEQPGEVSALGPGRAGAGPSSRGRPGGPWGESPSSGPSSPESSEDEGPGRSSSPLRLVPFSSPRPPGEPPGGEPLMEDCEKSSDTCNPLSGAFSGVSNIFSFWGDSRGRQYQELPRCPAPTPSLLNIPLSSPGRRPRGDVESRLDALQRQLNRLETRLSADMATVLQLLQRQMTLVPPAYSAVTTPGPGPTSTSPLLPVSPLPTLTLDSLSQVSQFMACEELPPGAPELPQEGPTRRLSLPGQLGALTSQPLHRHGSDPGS

Ki (D(2) dopamine receptor): 367 nM
Papp at 4 h [1]: 53.7 ×10⁻⁶ cm/s
IC50 (Cytochrome P450 3A4): 1100 nM
IC50 (Cytochrome P450 2D6): 3300 nM
microsomal CLint at 1 µM [2]: 20 µL/min/mg
microsomal CLint at 1 µM [3]: 63 µL/min/mg
microsomal CLint at 1 µM [4]: 55 µL/min/mg
solubility kinetic at 1 h [6]: 8 µg/mL (≈ 16.6 µM)
Cmax [7]: 3 ng/mL
Tmax [8]: 1 h
AUC(0-t) [9]: 13 ng·h/mL
Cmax [10]: 17 ng/mL
Tmax [11]: 6 h
AUC(0-t) [12]: 97 ng·h/mL
Cmax [13]: 18 ng/mL
Tmax [14]: 1 h
AUC(0-t) [15]: 90 ng·h/mL
Cmax [16]: 44 ng/mL
Tmax [17]: 1 h
AUC(0-t) [18]: 208 ng·h/mL
Cmax (Brain [19]): BLD
Tmax (Brain [20]): BLD
Cmax [21]: 26 ng/mL
Tmax [22]: 6 h
AUC(0-t) at 6 h [23]: 134 ng·h/mL
Cmax [24]: 16 ng/mL
Tmax [25]: 6 h
AUC(0-t) at 6 h [26]: 79 ng·h/mL
Cmax [27]: 36 ng/mL
Tmax [28]: 6 h
AUC(0-t) at 6 h [29]: 161 ng·h/mL
Cmax [30]: 110 ng/mL
Tmax [31]: 0.25 h
AUC(0-t) at 6 h [32]: 260 ng·h/mL
Cmax [33]: 740 ng/mL
Tmax [34]: 0.5 h
AUC(0-t) at 6 h [35]: 2970 ng·h/mL
Cmax [36]: 43 ng/mL
Tmax [37]: 1 h
AUC(0-t) at 6 h [38]: 241 ng·h/mL
Cmax [39]: 142 ng/mL
Tmax [40]: 1 h
AUC(0-t) at 6 h [41]: 687 ng·h/mL
BPR [42]: BLD
Kp [43]: 1.4
Kp [44]: 0.9
Kp [45]: 0.8
Kp [46]: 19.5
Kp [47]: 30.7
Kp [48]: 2.7
Kp [49]: 3.3
Ki [50]: 4 nM
Compound: CC(C)CS(=O)(=O)n1ccc2c(-c3ccc(C(F)(F)F)cc3)cc(N3CCN(C)CC3)nc21
IC50 [5]: 2100 nM

From ChEMBL document CHEMBL3797149, “1-Sulfonyl-6-Piperazinyl-7-Azaindoles as potent and pseudo-selective 5-HT6 receptor antagonists” (Bioorg Med Chem Lett, 2016)
